# Compound activity: PubChem, several laboratories
# Rows were chosen to be rich in hits. Some 3.4% of all compounds tested hit in one or more screens of this group.
# AHR act = activates the human aryl hydrocarbon receptor; P35869; activation, % at 5 µM; 320,000 tested, 2.5% active; AHR-responsive luciferase reporter cells, luminescence; in the data active = activation above about 47%;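 also: 0% = vehicle wells and 100% = reference agonist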
# Arrestin-AP2 inh = human beta-arrestin and AP2 interaction inhibition. AID 504490. inhibition, % at 10 µM. 340,000 tested, 0.31% active. FITC-arrestin peptide / GST-AP2 beads, flow cytometry; AP2 beta2 appendage carries R879A mutation;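 active = inhibition above a set limit, near 3 SD of compounds lacking own fluorescence, cut at about 54% in these data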;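 also: plate controls were DMSO wells for no effect and 5 µM unlabelled arrestin peptide for full effect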
#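 Material – AP2 appendage R879A on GSH beads · Buffer or medium – PBS with 0.05% Tween 20 and 0.1% BSA · Probe or stimulus – fluorescein-tagged arrestin peptide at 50 nM final · Incubation – compound with beads 12 min RT, then probe 1 h RT · Detection – high-throughput flow cytometry of beads, ex 488, em 535 nm · Evaluation – percent response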
# UCH37 DUB inh = blocks the human deubiquitinase UCH37 | Q9Y5K5 | purified proteasome/UCH37, Ub-AMC cleavage fluorescence | inhibition, % (no concentration beside the values) | 330,000 tested, 0.33% active | AID 588478;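 active = mean inhibition over replicate wells above about 20%, limit read from the data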;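 also: 0% = compound-free wells with enzyme and 100% = wells lacking proteasome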
# Target sequence (Q9Y5K5 whole entry, looked up): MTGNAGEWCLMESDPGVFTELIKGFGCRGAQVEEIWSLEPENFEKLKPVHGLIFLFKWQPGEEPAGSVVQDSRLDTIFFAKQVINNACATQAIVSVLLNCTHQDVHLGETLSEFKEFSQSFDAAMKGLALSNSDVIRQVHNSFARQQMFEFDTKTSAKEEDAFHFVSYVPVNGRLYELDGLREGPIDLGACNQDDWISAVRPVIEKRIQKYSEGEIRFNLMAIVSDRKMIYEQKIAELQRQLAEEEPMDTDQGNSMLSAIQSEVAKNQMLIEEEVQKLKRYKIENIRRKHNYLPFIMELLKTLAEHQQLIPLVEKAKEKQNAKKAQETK
#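 Signal – fluorescence, ex 355 nm, em 460 nm · System – Proteasome-bound UCH37 · Input – 0.15 nM proteasome as dispensed · Timing – 30 min preincubation with enzyme, 25 min cleavage at room temperature · Read-out basis – percent inhibition of cleavage signal versus uninhibited and no-proteasome wells · Medium – Tris-HCl pH 7.4 with ATP-MgCl2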
# PolyA inhibitor = inhibitors of polyadenylation in S. cerevisiae; AID 1875; activity score, % at 12 µM; S. cerevisiae SKY197-pL101 polyadenylation reporter, beta-gal luminescence; efflux-impaired pdr1/pdr3 knockout yeast; score 100 = 6 SD above DMSO; 300,000 tested, 0.02% active;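 active = lowest replicate activity score at least 50, where 100 means six control SD above control mean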;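 also: yeast exposed to compound for 9 h at 30 °C; higher score means more reporter readthrough which indicates perturbed polyadenylation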
# A3A deaminase = human APOBEC3A DNA deaminase inhibition. 330,000 tested, 0.41% active. inhibition, % at 20 µM. recombinant A3A, FAM/TAMRA ssDNA deamination fluorescence;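 active = at least 40% inhibition at 20 µM here, with at most 30% in a related deaminase screen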;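 also: plate controls were A3A with DMSO for no effect and wells lacking A3A enzyme for full effect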
# Target sequence (P31941 whole entry, looked up): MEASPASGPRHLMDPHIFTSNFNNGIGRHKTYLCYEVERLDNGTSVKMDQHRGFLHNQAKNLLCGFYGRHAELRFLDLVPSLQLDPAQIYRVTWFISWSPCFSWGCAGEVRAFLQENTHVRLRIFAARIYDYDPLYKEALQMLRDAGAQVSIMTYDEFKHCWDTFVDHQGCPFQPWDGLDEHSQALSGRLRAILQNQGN
# A3G deaminase = blocks human APOBEC3G single-stranded DNA deamination; Q9HC16; recombinant A3G, ssDNA deamination FAM/TAMRA fluorescence; inhibition, % at 20 µM; 330,000 tested, 0.28% active;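 active = inhibition of at least 40% at 20 µM, with no more than 30% in the related APOBEC3A deaminase screen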;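 also: plate controls were DMSO wells with A3G for no effect and wells lacking A3G enzyme for full effect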
# Arr AP2 CP1 = human beta-arrestin and AP2 interaction inhibition, cherry pick; inhibition, % at 10 µM; 1,300 tested, 2% active; shares compounds with Arrestin-AP2 inh; GST-AP2 beads, FITC arrestin peptide binding, flow cytometry; GST-fused beta2-adaptin appendage, R879A mutant;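 active = inhibition above a set limit, roughly 3 SD of non-fluorescent compound noise, cut at about 38% in these data; inactive = inhibition at or below that limit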;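 also: loss of bead fluorescence from 50 nM FITC arrestin peptide bound to appendage; 0% = negative control wells and 100% = excess unlabelled arrestin peptide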
# GST GSH counter = disrupts GST binding to glutathione beads, arrestin-AP2 artifact; GST-fluorescein binding to GSH beads, fluorescence, counter-screen; shares compounds with Arrestin-AP2 inh; inhibition, % at 10 µM; 1,300 tested, 2% active;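 active = inhibition above 50%, about 3 SD of the inhibition seen with non-fluorescent compounds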;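 also: fluorescein maleimide labelled GST captured on 4 micron glutathione beads; higher means more loss of bead fluorescence from quenching or blocked binding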
# An asterisk follows results filed as active; ? = inconclusive; nt = not tested or not shown.
SMILES,AHR act,Arrestin-AP2 inh,UCH37 DUB inh,PolyA inhibitor,A3A deaminase,A3G deaminase,Arr AP2 CP1,GST GSH counter
COc1ccc(NC(=S)Nc2cccc3cnccc23)cc1,27,-7,2,3,0,5,nt,nt
CCOc1cc(C=NNC(N)=O)cc(Br)c1OCc1ccccc1F,nt,nt,4,nt,nt,nt,nt,nt
Cc1ccc(-c2n[nH]c(=S)n2/N=C/c2cccn2C)cc1,37,3,nt,-12,-4,25,nt,nt
COc1ccc(OCCCC(=O)Nc2ccc3c(c2)OCO3)cc1,5,62*,0,-20,1,6,2,1
CCn1c(=O)n(CC)c2cc(N3CCCC3)c(NC(=O)c3c(F)cccc3F)cc21,0,16,5,8,-6,-5,-6,-1
CCN1C(c2ccccc2)=C(c2ccccc2)S/C1=C\C=C1/SC(=S)N(C)C1=O,4,75*,6,?,-2,-4,18,43
Fc1cccc(F)c1/C=N/NC(=S)Nc1cccnc1,43,-4,nt,-28,0,0,nt,nt
Cc1ccc(-c2nnc(SCC(=O)N/N=C/c3ccccc3C(=O)O)n2C2CCCCC2)cc1,0,68*,nt,-12,-4,-8,4,-5
CC(=O)c1c(C)[nH]c(C(=O)OCC(=O)c2c(N)n(CC(C)C)c(=O)n(C)c2=O)c1C,-4,0,2,nt,-6,-8,5,5
CC1C(c2ccccc2)=[N+]([O-])C2(CCCCC2)N1O (stereo unspecified),0,74*,4,19,2,-2,-9,-6
CC(NC(=O)c1cc(S(=O)(=O)N2CCOCC2)ccc1N1CCCC1)c1ccc(Cl)c(Cl)c1 (stereo unspecified),3,-7,-15,8,7,-9,13,-1
COC(=O)c1ccc(NC(=O)c2cccc(NC(=O)c3ccccc3)c2)cc1,2,17,4,-7,-3,1,nt,nt
Cc1cc(C)cc(NC(=O)CSc2nc3nc(C)cc(C)n3n2)c1,-2,68*,1,nt,1,-5,-7,5
COc1ccccc1OCCC(=O)Nc1ccc2c(c1)OCO2,20,57*,1,nt,-3,-5,1,-1
Cc1ccc(CN2C(=O)CCC2C(=O)NCCN2CCOCC2)cc1 (stereo unspecified),1,6,0,-7,0,-3,-10,-4
CN(CCOc1ccc(Cl)cc1)C(=O)c1cc(S(=O)(=O)N2CCOCC2)ccc1N1CCCC1,2,-1,3,nt,-4,-6,20,-8
CCN1C(c2ccccc2)=C(c2ccccc2)S/C1=C/C=C1\SC(=S)N(C)C1=O,nt,57*,4,nt,nt,nt,-4,14
CCC(=O)c1c[nH]c(C(=O)N2CCN(c3ccccc3)CC2)c1,3,6,1,23,0,-3,nt,nt
CN(CC(=O)NCCCN1CCOCC1)S(=O)(=O)c1cc(Cl)ccc1Cl,nt,64*,1,-12,-3,-4,9,-2
CCOc1ccccc1NC(=O)CSc1ccc2nnc(-c3cccnc3)n2n1,25,22,0,9,4,2,nt,nt
Cn1ccsc1=NC(=O)Nc1cccc(C(F)(F)F)c1,nt,nt,0,nt,nt,nt,nt,nt
CCN(CC)C(=O)CSc1nnc2nnc3cc(C)ccc3n12,24,57*,1,4,-1,-6,-1,0
Cc1ccccc1CNC(=O)C1CCC(=O)N(Cc2cccc(F)c2)C1 (stereo unspecified),1,4,0,0,-9,-9,-1,-2
COc1ccc(-c2nc3c(n2O)CCCC3=NO)cc1,nt,nt,-28,nt,nt,nt,nt,nt
COc1cccc(C(=O)Nc2cc3c(cc2N2CCOCC2)n(C)c(=O)n3C)c1,4,8,-18,30,1,-1,6,-5
SMILES,AHR act,Arrestin-AP2 inh,UCH37 DUB inh,PolyA inhibitor,A3A deaminase,A3G deaminase,Arr AP2 CP1,GST GSH counter
C/C(=N\Nc1ccc(F)cc1F)c1ccc(N2CCOCC2)cc1,41,14,nt,-5,-1,22,nt,nt
O=C(O)CCC(=O)NNC(=O)c1cccc(Br)c1,-1,58*,-3,-8,1,3,0,-5
Cc1nc2ccccc2c(=O)n1N=Cc1ccc(F)cc1,nt,nt,1,nt,nt,nt,nt,nt
C/C(C=NNC(=O)CSc1ccccn1)=C/c1ccc(C(C)C)cc1,nt,nt,1,nt,nt,nt,nt,nt
NS(=O)(=O)c1ccc(NC(=O)c2ccc(-c3ccccc3)cc2)cc1,nt,5,4,nt,nt,nt,nt,nt
CCOc1ccc(C(=O)Nc2cc3c(cc2N2CCCC2)n(CC)c(=O)n3CC)cc1OCC,1,-3,-5,7,-6,-5,0,-7
CN(C)C=Nc1nc2ncc(-c3ccc(Cl)cc3)c(N=CN(C)C)n2n1,nt,nt,-2,nt,nt,nt,nt,nt
S=C(NN=Cc1ccc2ncccc2c1)Nc1ccccc1,nt,nt,6,nt,nt,nt,nt,nt
O=C(Cc1ccc([N+](=O)[O-])cc1)NN=Cc1cccnc1,nt,nt,5,nt,nt,nt,nt,nt
CCOc1cc(C(=O)Nc2cc3c(cc2N2CCOCC2)n(C)c(=O)n3C)cc(OCC)c1OCC,7,-7,3,6,2,3,-4,-7
S=c1[nH]nc(-c2cccnc2)n1N=Cc1cccs1,nt,nt,3,nt,nt,nt,nt,nt
Brc1ccc(CSc2ccc3nnc(-c4cccnc4)n3n2)cc1,34,28,-2,6,-7,-15,nt,nt
O=C(Cc1ccccc1C(=O)O)Nc1cccc2ccccc12,11,60*,-1,2,5,12,6,-4
O=C(COC(=O)Cn1cnc2ccccc21)Nc1ccc2c(c1)C(=O)c1ccccc1C2=O,14,100*,nt,-8,4,-1,24,33
CC(=NNC(=O)C(N)=O)c1ccc(Br)cc1,nt,nt,0,nt,nt,nt,nt,nt
CCON=C(c1nonc1N)N1CCN(c2ccc([N+](=O)[O-])cc2)CC1,nt,nt,8,nt,nt,nt,nt,nt
